{"source": "ChEMBL document CHEMBL3868627", "about": "“Radical scavenging and antibacterial activity of caffemides against gram positive, gram negative and clinical drug resistance bacteria” (Bioorg Med Chem Lett, 2016)", "format_in_all_cases": "functional", "key": {"[1]": {"tested_on": "Staphylococcus aureus", "experiment": "Bactericidal activity against Staphylococcus aureus ATCC 25923 at 50 ug/ml measured after 24 hrs by serial dilution method relative to control"}, "[2]": {"tested_on": "Staphylococcus aureus", "experiment": "Antibacterial activity against methicillin-resistant Staphylococcus aureus ATCC 43300 measured after 24 hrs by serial dilution method"}, "[3]": {"tested_on": "Staphylococcus aureus", "experiment": "Antibacterial activity against methicillin-resistant Staphylococcus aureus ATCC 43300 assessed as colony forming units at 200 ug/ml measured after 6 hrs by serial dilution method (reference value: 64.33 +/- 3.51 10^6CFU)", "in_short": "(§1)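 Bacteria were exposed to test compound over a range of µg/ml concentrations. Viable bacteria were counted by colony forming unit (CFU) assay at set time points (6 h and 24 h for M. smegmatis and S. aureus strains), and untreated bacteria served as the control. Percentage of population killed was calculated relative to the untreated control. Values are means ± S.D of three independent trials.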"}, "[4]": {"tested_on": "Staphylococcus aureus", "experiment": "Antibacterial activity against methicillin-resistant Staphylococcus aureus ATCC 43300 assessed as colony forming units at 100 ug/ml measured after 24 hrs by serial dilution method (reference value: 74 +/- 2 10^6CFU)", "in_short": "as §1"}, "[5]": {"tested_on": "Staphylococcus aureus", "experiment": "Bactericidal activity against Staphylococcus aureus ATCC 25923 at 200 ug/ml measured after 6 hrs by serial dilution method relative to control"}, "[6]": {"tested_on": "Pseudomonas aeruginosa", "experiment": "Bactericidal activity against Pseudomonas aeruginosa PAO1 ATCC 15692 at 50 to 100 ug/ml measured after 3 hrs by serial dilution method relative to control"}, "[7]": {"tested_on": "Staphylococcus aureus", "experiment": "Antibacterial activity against Staphylococcus aureus ATCC 25923 assessed as colony forming units at 1 ug/ml measured after 24 hrs by serial dilution method (reference value: 77.66 +/- 5.13 10^6CFU)"}, "[8]": {"tested_on": "Mycolicibacterium smegmatis", "experiment": "Antibacterial activity against Mycobacterium smegmatis MC2 155 ATCC 700084 assessed as colony forming units at 1 ug/ml measured after 6 hrs by serial dilution method (reference value: 70 +/- 1.73 10^3CFU)", "in_short": "as §1"}, "[9]": {"tested_on": "Mycolicibacterium smegmatis", "experiment": "Antibacterial activity against Mycobacterium smegmatis MC2 155 ATCC 700084 assessed as colony forming units at 1 ug/ml measured after 24 hrs by serial dilution method (reference value: 84 +/- 4.35 10^3CFU)", "in_short": "as §1"}, "[10]": {"tested_on": "Staphylococcus aureus", "experiment": "Bactericidal activity against Staphylococcus aureus ATCC 25923 at 1 to 10 ug/ml measured after 6 hrs by serial dilution method relative to control"}, "[11]": {"tested_on": "Pseudomonas aeruginosa", "experiment": "Bactericidal activity against Pseudomonas aeruginosa PAO1 ATCC 15692 at 10 to 50 ug/ml measured after 1 hrs by serial dilution method relative to control"}, "[12]": {"tested_on": "Staphylococcus aureus", "experiment": "Bactericidal activity against Staphylococcus aureus ATCC 25923 at 100 ug/ml measured after 24 hrs by serial dilution method relative to control"}, "[13]": {"tested_on": "Pseudomonas aeruginosa", "experiment": "Bactericidal activity against Pseudomonas aeruginosa PAO1 ATCC 15692 at 50 ug/ml measured after 3 hrs by serial dilution method relative to control"}, "[14]": {"tested_on": "Staphylococcus aureus", "experiment": "Bactericidal activity against Staphylococcus aureus ATCC 25923 at 100 ug/ml measured after 6 hrs by serial dilution method relative to control"}, "[15]": {"tested_on": "Pseudomonas aeruginosa", "experiment": "Bactericidal activity against Pseudomonas aeruginosa PAO1 ATCC 15692 at 50 ug/ml measured after 1 hr by serial dilution method relative to control"}}}
{"smiles": "Cc1ccc(O)c(NC(=O)/C=C/c2ccc(O)c(O)c2)c1", "values": [{"measurement": "Activity", "setting": "[1]", "value": 89.6, "unit": "%"}, {"measurement": "Activity", "setting": "[2]", "value": "Dose-dependent effect"}, {"measurement": "Activity", "setting": "[3]", "value": 6.66, "unit": "×10⁶ CFU"}, {"measurement": "Activity", "setting": "[4]", "value": 15.66, "unit": "×10⁶ CFU"}, {"measurement": "Activity", "setting": "[5]", "value": 93.8, "unit": "%"}, {"measurement": "Activity", "setting": "[6]", "value": 50, "unit": "%"}, {"measurement": "Activity", "setting": "[7]", "value": 75.66, "unit": "×10⁶ CFU"}, {"measurement": "Activity", "setting": "[8]", "value": 65.66, "unit": "×10³ CFU"}, {"measurement": "Activity", "setting": "[9]", "value": 62.66, "unit": "×10³ CFU"}, {"measurement": "Activity", "setting": "[10]", "value": 60.9, "unit": "%"}, {"measurement": "Activity", "setting": "[11]", "value": 50, "unit": "%"}]}
{"smiles": "O=C(/C=C/c1ccc(O)c(O)c1)Nc1ccccc1Nc1ccccc1", "values": [{"measurement": "Activity", "setting": "[12]", "value": 84.9, "unit": "%"}, {"measurement": "Activity", "setting": "[1]", "value": 68.2, "unit": "%"}, {"measurement": "Activity", "setting": "[2]", "value": "Dose-dependent effect"}, {"measurement": "Activity", "setting": "[13]", "value": 62.1, "unit": "%"}, {"measurement": "Activity", "setting": "[4]", "value": 11.33, "unit": "×10⁶ CFU"}, {"measurement": "Activity", "setting": "[14]", "value": 92.3, "unit": "%"}, {"measurement": "Activity", "setting": "[7]", "value": 68.33, "unit": "×10⁶ CFU"}, {"measurement": "Activity", "setting": "[8]", "value": 52.33, "unit": "×10³ CFU"}, {"measurement": "Activity", "setting": "[9]", "value": 54, "unit": "×10³ CFU"}, {"measurement": "Activity", "setting": "[15]", "value": 58.9, "unit": "%"}]}
